Source: PubChem BioAssay
TRPC4 PAM: positive allosteric modulators of TRPC4, primary screen, cell-based, mouse TRPC4beta, HEK293 mu-opioid, Fluo-4 calcium. Short transient receptor potential channel 4 (Mus musculus), Q9QUQ5. DAMGO EC20, Fluo-4 Ca2+ flux; hits give high values. B-score at 10 µM. 0.42% of 310,000 active;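 active = B-score of calcium response area above 5 SD of library B-scores, with initial fluorescence ratio within 5 SD of library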;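 also: B-score of integrated fluorescence ratio over time as area under calcium response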
TRPC6 act: mouse TRPC6 channel activators, primary screen, cell-based, HEK293, membrane potential dye; 0.13% of 310,000 active; Short transient receptor potential channel 6 (Mus musculus), Q61143; HEK293-TRPC6 membrane potential dye fluorescence; hits give high values; B-score at 10 µM;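 active = B-score of the integrated fluorescence ratio above library mean plus 3 SD, and starting fluorescence ratio within library mean plus 5 SD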;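 also: higher score means more depolarization so channel activation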
TRPC6 inh: mouse TRPC6 channel inhibitors, primary screen, cell-based, HEK293, membrane potential dye | Short transient receptor potential channel 6 (Mus musculus), Q61143 | AID 2553, 2010 | B-score at 10 µM | 1.1% of 310,000 active | ACh-evoked depolarization; hits give low values;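 active = B-score under library mean minus 3 SD, initial fluorescence not abnormally high, positive integrated signal ratio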;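 also: B-score derived from integrated fluorescence ratio over the kinetic read; more negative B-score means stronger inhibition of depolarization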
Kir21 inh: inhibitors of mouse Kir2.1 inward-rectifier potassium channel | Inward rectifier potassium channel 2 (Mus musculus), P35561 | HEK293-Kir2.1, FluxOR thallium flux fluorescence; hits give low values | B-score at 10 µM | 0.85% of 310,000 active | AID 1672, 2009;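 active = fluorescence ratio B-score at or below minus 3 SD of library scores, with starting-brightness B-score within 2 SD, cut at about -4.2 in these data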;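 also: channel flux triggered by added potassium and thallium sulfate stimulus; B-score of peak minus minimum fluorescence over baseline after thallium stimulus; more negative B-score means stronger Kir2.1 block with less thallium influx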
Target sequence (P35561 whole entry, looked up): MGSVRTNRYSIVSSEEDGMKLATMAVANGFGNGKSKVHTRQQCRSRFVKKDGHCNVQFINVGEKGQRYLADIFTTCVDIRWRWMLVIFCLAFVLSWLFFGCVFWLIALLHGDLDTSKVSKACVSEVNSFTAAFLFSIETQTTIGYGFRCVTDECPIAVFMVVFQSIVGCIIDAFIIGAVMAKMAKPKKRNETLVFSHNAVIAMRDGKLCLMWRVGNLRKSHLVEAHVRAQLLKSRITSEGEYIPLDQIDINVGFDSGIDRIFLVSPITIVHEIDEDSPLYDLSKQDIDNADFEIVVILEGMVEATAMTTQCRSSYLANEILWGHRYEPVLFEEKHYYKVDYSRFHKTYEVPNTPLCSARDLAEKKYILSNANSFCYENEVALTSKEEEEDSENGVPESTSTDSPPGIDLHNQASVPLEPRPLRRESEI
TRPC4 block: inhibitors of mouse TRPC4 channel, primary screen, Fluo4 calcium, HEK293 TRPC4beta/mu-opioid cells; Short transient receptor potential channel 4 (Mus musculus), Q9QUQ5; B-score at 10 µM; DAMGO-evoked Fluo4 calcium flux; hits give low values; 0.39% of 300,000 active;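 active = B-score over 3 SD under the library average, no early fluorescence shift, positive overall ratio signal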
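Assay system – HEK293 line stably carrying TRPC4beta and mu-opioid receptor · Doses – single dose · Detection – Fluo4 calcium-dye fluorescence, kinetic read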
TRPC4 agonist: activators of mouse TRPC4 channel, primary screen, Fluo4 calcium, HEK293 TRPC4beta/mu-opioid cells | Fluo4 calcium fluorescence; hits give high values | B-score at 10 µM | 0.49% of 310,000 active | AID 2237, 2010;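 active = B-score above 5 SD of library B-scores, and initial fluorescence ratio not above library mean plus 5 SD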;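 also: positive B-score marks a calcium rise read as TRPC4 activation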
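Material: TRPC4beta and mu-opioid receptor HEK293 stable cells | Incubation: 45 min room-temperature Fluo4 loading, 110 s read | Detection: Kinetic Fluo4 calcium fluorescence | Measure: Integrated baseline-normalised fluorescence ratio, converted to per-well B score | Benchmarks: Low control buffer alone, high control maximal DAMGO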
The depositor's hits bear a star. Rows were chosen to be rich in hits. Some 2.9% of all compounds tested hit in one or more screens of this group.

`COc1cccc2sc(N(CCCN(C)C)C(=O)COc3ccc(Cl)cc3)nc12` gave TRPC4 PAM inactive, TRPC6 act inactive, TRPC6 inh inactive, Kir21 inh -0.82, TRPC4 block inactive and TRPC4 agonist inactive.
`COCCNCCCOc1ccc(Cl)cc1Br` gave TRPC4 PAM inactive, TRPC6 act inactive, TRPC6 inh inactive, Kir21 inh -0.06, TRPC4 block inactive and TRPC4 agonist inactive.
For COc1ccc2nc(NCCCO)[nH]c2c1 the results were TRPC4 PAM inactive, TRPC6 act inactive, TRPC6 inh inactive, Kir21 inh 0.52 and TRPC4 agonist inactive.
O=C(NC12CC3CC(CC(C3)C1)C2)c1ccccc1O was read as TRPC4 PAM inactive, TRPC6 act inactive, TRPC6 inh inactive, Kir21 inh 0.27, TRPC4 block inactive and TRPC4 agonist inactive.
`COc1ccc(CC(=O)Nc2ccccc2N2CCCC2)cc1OC` gave TRPC4 PAM inactive, TRPC6 act inactive, TRPC6 inh inactive, Kir21 inh -4.5*, TRPC4 block inactive and TRPC4 agonist inactive.
`O=C(NCCC1=CCCCC1)c1cnc2n(c1=O)CCS2` gave TRPC4 PAM inactive, TRPC6 act inactive, TRPC6 inh inactive, Kir21 inh -0.43, TRPC4 block inactive and TRPC4 agonist inactive.
Screening O=C(c1ccc(COc2ccccc2Br)cc1)N1CCCCC1 returned TRPC4 PAM 10*, TRPC6 act inactive, TRPC6 inh inactive, Kir21 inh -0.91, TRPC4 block inactive and TRPC4 agonist inactive.
Screening CCNC(=O)N1c2ccc(OCC)cc2C(C)=CC1(C)C returned TRPC4 PAM inactive, TRPC6 act inactive, TRPC6 inh inactive, Kir21 inh -0.01, TRPC4 block -7* and TRPC4 agonist inactive.
Screening Cc1ccc(CS(=O)(=O)CCC(=O)NCCC2=CCCCC2)cc1 returned TRPC4 PAM 17*, TRPC6 act inactive, TRPC6 inh inactive, Kir21 inh -0.24, TRPC4 block inactive and TRPC4 agonist inactive.
Cc1ccc(-n2cc(CNCCc3ncc(C)[nH]3)c(-c3ccc(F)cc3)n2)cc1 was read as TRPC4 PAM inactive, TRPC6 act inactive, TRPC6 inh inactive, Kir21 inh -4.1, TRPC4 block inactive and TRPC4 agonist 133*.
`CCCOc1ccc(-c2c(C(=O)N/N=C(\C)COc3ccccc3)nnn2-c2nonc2N)cc1` gave TRPC4 PAM inactive, TRPC6 act inactive, TRPC6 inh inactive, Kir21 inh 1, TRPC4 block inactive and TRPC4 agonist inactive.
Screening C/C(=N\NC(N)=S)C1C2C3CC4C5CC(C42)C1C53 (configuration not stated) returned TRPC4 PAM inactive, TRPC6 act inactive, TRPC6 inh inactive, Kir21 inh -6*, TRPC4 block inactive and TRPC4 agonist inactive.
`O=C(CSc1nccc(=O)[nH]1)c1ccccc1Br` gave TRPC4 PAM inactive, TRPC6 act inactive, TRPC6 inh inactive, Kir21 inh -0.59, TRPC4 block inactive and TRPC4 agonist inactive.
For COCCN=C1N[C@@H](c2ccc(Br)cc2)C(C(=O)OC)=C(C)N1Cc1ccccc1 the results were TRPC4 PAM inactive, TRPC6 act inactive, TRPC6 inh inactive, Kir21 inh -6.8*, TRPC4 block inactive and TRPC4 agonist inactive.
Screening CCc1nc(NCCc2ccccn2)c2nnn(Cc3ccccc3F)c2n1 returned TRPC4 PAM inactive, TRPC6 act inactive, TRPC6 inh inactive, Kir21 inh 0.24, TRPC4 block inactive and TRPC4 agonist 186*.
For O=C(NC1CCN(Cc2ccccc2)CC1)c1cccc(S(=O)(=O)Nc2cc(C(F)(F)F)ccc2Cl)c1 the results were TRPC4 PAM 21*, TRPC6 act inactive, TRPC6 inh inactive, Kir21 inh -0.14, TRPC4 block inactive and TRPC4 agonist inactive.
Screening CCNS(=O)(=O)c1ccc(Br)c(OC)c1 returned TRPC4 PAM inactive, TRPC6 act inactive, TRPC6 inh inactive, Kir21 inh 1.2, TRPC4 block -6* and TRPC4 agonist inactive.
Screening COc1ccc(-c2nc(CN3CCN(C(=O)c4ccco4)CC3)c(C)o2)cc1OC returned TRPC4 PAM inactive, TRPC6 act inactive, TRPC6 inh inactive, Kir21 inh 1.4, TRPC4 block inactive and TRPC4 agonist inactive.
Screening C/C=C/c1ccc(OCCOCCNCc2ccccc2)c(OC)c1 returned TRPC4 PAM inactive, TRPC6 act inactive, TRPC6 inh inactive, Kir21 inh -6.2*, TRPC4 block inactive and TRPC4 agonist inactive.
Screening NC(=S)Nc1cccc2cc3ccccc3cc12 returned TRPC4 PAM inactive, TRPC6 act inactive, TRPC6 inh inactive, Kir21 inh -0.69, TRPC4 block inactive and TRPC4 agonist inactive.
Screening COc1ccc(OC)c(S(=O)(=O)Nc2ccccc2SC)c1 returned TRPC4 PAM inactive, TRPC6 act inactive, TRPC6 inh inactive, Kir21 inh -4.6*, TRPC4 block inactive and TRPC4 agonist inactive.
Screening CC(C)N(C(=O)CSc1nnc(-c2cc3ccccc3cc2O)n1Cc1ccco1)C(C)C returned TRPC4 PAM inactive, TRPC6 act inactive, TRPC6 inh inactive, Kir21 inh 0.05, TRPC4 block inactive and TRPC4 agonist inactive.
For CCCCC1C2=C(CC(C)(C)CC2=O)OC2=C1C(=O)CC(C)(C)C2 the results were TRPC4 PAM 14*, TRPC6 act inactive, TRPC6 inh inactive, Kir21 inh -0.6, TRPC4 block inactive and TRPC4 agonist inactive.
